Source: ChEMBL document CHEMBL2417469, “Synthesis of novel analogs of 2-pyrazoline obtained from [(7-chloroquinolin-4-yl)amino]chalcones and hydrazine as potential antitumor and antimalarial agents” (Eur J Med Chem, 2013)

How the values were obtained:
Format in all cases: functional
M14 = test: Cytotoxicity against human M14 cells after 48 hrs by SRB assay; details: M14, 48 h
Summary of the method: (§1)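 NCI 60-cell-line screen. Cells preincubated 24 h at 37 °C, 5% CO2; time-zero plates TCA-fixed. Compounds dissolved in DMSO and tested at five concentrations (100, 10, 1.0, 0.1, 0.01 µM) for 48 h continuous exposure. Adherent cells fixed with cold TCA (10% final), then SRB stained; absorbance at 515 nm. GI50, TGI and LC50 calculated from growth relative to time-zero and untreated controls.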

PC-3 = test: Cytotoxicity against human PC3 cells after 48 hrs by SRB assay; details: PC-3, 48 h; summary of the method: as §1
TK-10 = test: Cytotoxicity against human TK10 cells after 48 hrs by SRB assay; details: TK-10, 48 h
Summary of the method: (§2)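 NCI 60-cell screen. Cells grew 24 h (37 °C, 5% CO2) before compound was added. Compounds were in DMSO and diluted in medium with gentamicin, then tested at five levels (100, 10, 1.0, 0.1, 0.01 µM) with 48 h continuous exposure. Adherent cells were fixed with TCA (10% final) and stained with 0.4% SRB, absorbance read at 515 nm. A time-zero plate was included. LC50 is the concentration giving 50% loss of protein relative to time zero.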

MDA-MB-231 = test: Cytotoxicity against human MDA-MB-231 cells after 48 hrs by SRB assay; details: MDA-MB-231, 48 h; summary of the method: as §1
U-251 = test: Cytotoxicity against human U251 cells after 48 hrs by SRB assay; details: U-251, 48 h; summary of the method: as §2
A498 = test: Cytotoxicity against human A498 cells after 48 hrs by SRB assay; details: A498, 48 h; summary of the method: as §1
MDA-MB-435 = test: Cytotoxicity against human MDA-MB-435 cells after 48 hrs by SRB assay; details: MDA-MB-435, 48 h; summary of the method: as §1
OVCAR-4 = test: Cytotoxicity against human OVCAR4 cells after 48 hrs by SRB assay; details: OVCAR-4, 48 h; summary of the method: as §1
A549 = test: Cytotoxicity against human A549/ATCC cells after 48 hrs by SRB assay; details: A549, 48 h; summary of the method: as §1
SK-OV-3 = test: Cytotoxicity against human SKOV3 cells after 48 hrs by SRB assay; details: SK-OV-3, 48 h; summary of the method: as §1
SF-539 = test: Cytotoxicity against human SF539 cells after 48 hrs by SRB assay; details: SF-539, 48 h; summary of the method: as §1
IGROV-1 = test: Cytotoxicity against human IGROV1 cells after 48 hrs by SRB assay; details: IGROV-1, 48 h; summary of the method: as §1
CAKI-1 = test: Cytotoxicity against human Caki1 cells after 48 hrs by SRB assay; details: CAKI-1, 48 h; summary of the method: as §1
HCT-15 = test: Cytotoxicity against human HCT15 cells after 48 hrs by SRB assay; details: HCT-15, 48 h; summary of the method: as §1
MDA-MB-468 = test: Cytotoxicity against human MDA-MB-468 cells after 48 hrs by SRB assay; details: MDA-MB-468, 48 h; summary of the method: as §1
SF-268 = test: Cytotoxicity against human SF268 cells after 48 hrs by SRB assay; details: SF-268, 48 h; summary of the method: as §1
NCI-H226 = test: Cytotoxicity against human NCI-H226 cells after 48 hrs by SRB assay; details: NCI-H226, 48 h; summary of the method: as §1
DU-145 = test: Cytotoxicity against human DU145 cells after 48 hrs by SRB assay; details: DU-145, 48 h; summary of the method: as §1
HCT-116 = test: Cytotoxicity against human HCT116 cells after 48 hrs by SRB assay; details: HCT-116, 48 h; summary of the method: as §1
SK-MEL-28 = test: Cytotoxicity against human SK-MEL-28 cells after 48 hrs by SRB assay; details: SK-MEL-28, 48 h; summary of the method: as §1
CCRF-CEM = test: Cytotoxicity against human CCRF-CEM cells after 48 hrs by SRB assay; summary of the method: as §1
UO-31 = test: Cytotoxicity against human UO31 cells after 48 hrs by SRB assay; details: UO-31, 48 h; summary of the method: as §2
KM12 = test: Cytotoxicity against human KM12 cells after 48 hrs by SRB assay; details: KM12, 48 h; summary of the method: as §1
LOX IMVI = test: Cytotoxicity against human LOXIMVI cells after 48 hrs by SRB assay; summary of the method: as §1
MCF7 = test: Cytotoxicity against human MCF7 cells after 48 hrs by SRB assay; details: MCF7, 48 h; summary of the method: as §1
786-0 = test: Cytotoxicity against human 786-0 cells after 48 hrs by SRB assay; details: 786-0, 48 h; summary of the method: as §1
HT-29 = test: Cytotoxicity against human HT-29 cells after 48 hrs by SRB assay; details: HT-29, 48 h; summary of the method: as §1
OVCAR-8 = test: Cytotoxicity against human OVCAR8 cells after 48 hrs by SRB assay; details: OVCAR-8, 48 h; summary of the method: as §1
RXF 393 = test: Cytotoxicity against human RXF393 cells after 48 hrs by SRB assay; details: RXF 393, 48 h; summary of the method: as §1
Hs-578T = test: Cytotoxicity against human Hs578T cells after 48 hrs by SRB assay; summary of the method: as §1
UACC-62 = test: Cytotoxicity against human UACC62 cells after 48 hrs by SRB assay; details: UACC-62, 48 h; summary of the method: as §2
Malme-3M = test: Cytotoxicity against human MALME-3M cells after 48 hrs by SRB assay; summary of the method: as §1
HOP-92 = test: Cytotoxicity against human HOP92 cells after 48 hrs by SRB assay; details: HOP-92, 48 h; summary of the method: as §1
HCC 2998 = test: Cytotoxicity against human HCC2998 cells after 48 hrs by SRB assay; details: HCC 2998, 48 h; summary of the method: as §1
SNB-19 = test: Cytotoxicity against human SNB19 cells after 48 hrs by SRB assay; details: SNB-19, 48 h; summary of the method: as §2
SR = test: Cytotoxicity against human SR cells after 48 hrs by SRB assay; summary of the method: as §2
[1] = read-out: LC50 (the source's name)

O=CN1N=C(c2ccc(Nc3ccnc4cc(Cl)ccc34)cc2)CC1c1ccccc1 (configuration not stated)
GI50 (M14): 4.12 µM | CC50 (M14; [1]): > 100 µM | GI50 (PC-3): 4.76 µM | LC50 (PC-3): > 100 µM | GI50 (TK-10): 9.51 µM | LC50 (concentration giving 50% cell loss vs time zero) (TK-10): > 100 µM | GI50 (MDA-MB-231): 2430 nM | LC50 (concentration killing 50% of cells present at time zero) (MDA-MB-231): > 100 µM | GI50 (U-251): 3.12 µM | CC50 (U-251; [1]): > 100 µM | GI50 (A498): 1300 nM | CC50 (A498; [1]): > 100 µM | GI50 (MDA-MB-435): 1590 nM | LC50 (MDA-MB-435): > 100 µM | GI50 (OVCAR-4): 3.88 µM | LC50 (OVCAR-4): > 100 µM | GI50 (A549): 4.05 µM | CC50 (A549; [1]): > 100 µM | GI50 (SK-OV-3): 11.3 µM | LC50 (concentration killing 50% of cells) (SK-OV-3): > 100 µM | GI50 (SF-539): 4.57 µM | CC50 (SF-539; [1]): 99.2 µM | GI50 (IGROV-1): 9.36 µM | LC50 (concentration killing 50% of cells relative to time zero) (IGROV-1): > 100 µM | GI50 (CAKI-1): 3.82 µM | LC50 (CAKI-1): > 100 µM | GI50 (HCT-15): 2540 nM | LC50 (concentration killing 50% of cells relative to time zero) (HCT-15): > 100 µM | GI50 (MDA-MB-468): 980 nM | LC50 (MDA-MB-468): 10 µM | GI50 (SF-268): 3.96 µM | LC50 (SF-268): > 100 µM | GI50 (NCI-H226): 5.22 µM | LC50 (50% lethal concentration) (NCI-H226): > 100 µM | GI50 (DU-145): 3.8 µM | LC50 (concentration killing 50% of cells) (DU-145): > 100 µM | GI50 (HCT-116): 3.58 µM | LC50 (HCT-116): > 100 µM | GI50 (SK-MEL-28): 8.35 µM | CC50 (SK-MEL-28; [1]): > 100 µM | GI50 (CCRF-CEM): 2510 nM | LC50 (concentration killing 50% of cells relative to time zero) (CCRF-CEM): > 100 µM | GI50 (UO-31): 3.81 µM | LC50 (UO-31): > 100 µM | GI50 (KM12): 3.41 µM | LC50 (concentration killing 50% of cells) (KM12): > 100 µM | GI50 (LOX IMVI): 1610 nM | LC50 (LOX IMVI): 6.88 µM | GI50 (MCF7): 3.42 µM | CC50 (MCF7; [1]): > 100 µM | GI50 (786-0): 3.36 µM | LC50 (786-0): 98.4 µM | GI50 (HT-29): 3.21 µM | LC50 (HT-29): > 100 µM | GI50 (OVCAR-8): 4.53 µM | LC50 (50% net cell kill) (OVCAR-8): > 100 µM | GI50 (RXF 393): 2200 nM | LC50 (concentration killing 50% of cells) (RXF 393): > 100 µM | GI50 (Hs-578T): 3.77 µM | LC50 (50% net cell kill) (Hs-578T): > 100 µM | GI50 (UACC-62): 1550 nM | CC50 (UACC-62; [1]): 17.4 µM | GI50 (Malme-3M): 4.21 µM | LC50 (Malme-3M): > 100 µM | GI50 (HOP-92): 4.28 µM | LC50 (concentration killing 50% of cells) (HOP-92): > 100 µM | GI50 (HCC 2998): 3.5 µM | LC50 (HCC 2998): > 100 µM | GI50 (SNB-19): 5.13 µM | LC50 (SNB-19): > 100 µM | GI50 (SR): 1770 nM | LC50 (SR): > 100 µM
